Experimental data taken from ChEMBL document CHEMBL2331550, “Design, synthesis and structure-activity relationship of novel tricyclic benzimidazolone derivatives as potent 18 kDa translocator protein (TSPO) ligands” (Bioorg Med Chem, 2013).
Values after ≈ are worked out from the molar mass of the structure shown.

Experiments:
[1] = Metabolic stability in rat liver S9 fraction assessed as compound remaining at 1 uM after 30 mins; assay type: ADME, subcellular; settings: read-out: Stability
Rattus norvegicus = species: Rattus norvegicus; assay: Displacement of [3H]flumazenil from CBR in Sprague-Dawley rat cerebral cortex membrane at 10 uM after 1 hr by liquid scintillation counting analysis; assay type: tissue-based
How it was run: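 Male SD rat cerebral cortex was homogenised in potassium phosphate buffer (200 mM KCl, 20 mM KOH, 20 mM KH2PO4, pH 7.4) and washed at 32,500×g. Membranes were incubated with 1.0 nM [3H]-flumazenil (final) and 10 µM test compound for 1 h at 25 °C, then GF/B-filtered and counted by scintillation. Nonspecific binding was taken with […]. Percent inhibition of specific binding was measured in duplicate.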

Translocator protein = Translocator protein (Rattus norvegicus, UniProt P16257); assay: Displacement of [3H]PK11195 from TSPO in Sprague-Dawley rat kidney mitochondria after 1 hr by liquid scintillation counting analysis
Chain of Translocator protein (P16257 whole entry, looked up): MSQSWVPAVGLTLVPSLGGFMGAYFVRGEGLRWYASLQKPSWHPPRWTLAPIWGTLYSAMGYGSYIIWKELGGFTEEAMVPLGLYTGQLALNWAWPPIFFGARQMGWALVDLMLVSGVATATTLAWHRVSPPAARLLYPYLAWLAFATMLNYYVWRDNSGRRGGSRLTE

[2] = Metabolic stability in rat liver S9 fraction assessed as compound remaining at 10 uM after 30 mins; assay type: ADME, subcellular; settings: read-out: Stability
[3] = Aqueous solubility of the compound at pH 2.5; assay type: physicochemical
[4] = Aqueous solubility of the compound at pH 7.4; assay type: physicochemical
[5] = target: Translocator protein (Rattus norvegicus) (UniProt P16257); assay: Displacement of [3H]PK11195 from TSPO in Sprague-Dawley rat kidney mitochondria at 100 nM after 1 hr by liquid scintillation counting analysis
Chain of Translocator protein (Rattus norvegicus) (P16257 whole entry, looked up): as above

Row | remaining at 0.5 h, 1 µM [1] | inhibition (Rattus norvegicus) | Ki (Translocator protein) | Compound | other results
1 | 1% | 30% | 0.32 nM | CN(C(=O)Cn1c(=O)n2c3c(cc(-c4ccccc4)cc31)CCCC2)c1ccccc1 | –
2 | 3% | – | – | CN(C(=O)Cn1c(=O)n2c3c(cc(-c4ccncc4)cc31)CCC2)c1ccccc1 | –
3 | 0% | 3% | 0.44 nM | CN(C(=O)Cn1c(=O)n2c3c(cc(-c4ccccc4)cc31)CCC2)c1cccc(Cl)c1 | –
4 | 12% | 14% | 0.94 nM | CN(C(=O)Cn1c(=O)n2c3c(cc(-c4ccccc4)cc31)CCC2)c1ccccc1 | –
5 | 0% | 24% | 15 nM | CN(C(=O)Cn1c(=O)n2c3c(cc(-c4ccccc4)cc31)CCC2)c1ccncc1 | –
6 | 0% | 6% | 0.28 nM | COc1cccc(N(C)C(=O)Cn2c(=O)n3c4c(cc(-c5ccccc5)cc42)CCC3)c1 | –
7 | 0% | 34% | 2.5 nM | CN(C(=O)Cn1c(=O)n2c3c(cc(-c4ccccc4)cc31)CCC2)c1ccccn1 | –
8 | 0% | 36% | 2.1 nM | CN(C(=O)Cn1c(=O)n2c3c(cc(-c4ccccc4)cc31)CCC2)c1cccnc1 | –
9 | 0% | – | – | CN(C(=O)Cn1c(=O)n2c3c(cc(-c4ccccn4)cc31)CCC2)c1ccccc1 | –
10 | 41% | – | – | CN(C(=O)Cn1c(=O)n2c3c(cc(Nc4cccnc4)cc31)CCC2)c1ccccc1 | solubility [3]: > 1000 µg/mL; solubility [4]: 4 µg/mL (≈ 9.67 µM)
11 | 0% | 4% | 0.13 nM | CN(C(=O)Cn1c(=O)n2c3c(cc(-c4ccccc4)cc31)CCC2)c1ccc(Cl)cc1 | –

The next lines start with the molecule.

Row | Compound | remaining at 0.5 h, 1 µM [1] | inhibition (Rattus norvegicus) | Ki (Translocator protein) | other results
12 | COc1ccc(N(C)C(=O)Cn2c(=O)n3c4c(cc(-c5ccccc5)cc42)CCC3)cc1 | – | 3% | 0.73 nM | remaining at 0.5 h, 10 µM [2]: 0%
13 | CN(C(=O)Cn1c(=O)n2c3c(cc(-c4ccccc4)cc31)OCC2)c1ccccc1 | 1% | 68% | 0.21 nM | –
14 | CN(Cc1ccccc1)C(=O)Cn1c(=O)n2c3c(cc(-c4ccccc4)cc31)CCC2 | 1% | 72% | 0.23 nM | –
15 | CN(C(=O)Cn1c(=O)n2c3c(cc(-c4ccc(C(F)(F)F)cc4)cc31)CCC2)c1ccccc1 | 0% | – | – | –
16 | CN(C(=O)Cn1c(=O)n2c3c(cc(-c4cccnc4)cc31)CCC2)c1ccccc1 | – | – | – | remaining at 0.5 h, 10 µM [2]: 0%
17 | CN(C(=O)Cn1c(=O)n2c3c(cc(-c4cccc(C(F)(F)F)c4)cc31)CCC2)c1ccccc1 | 0% | – | – | –
18 | CCCN(CCC)C(=O)Cn1c(=O)n2c3c(cc(-c4ccccc4)cc31)CCC2 | 1% | 11% | 1.7 nM | –
19 | COc1ccc(-c2cc3c4c(c2)n(CC(=O)N(C)c2ccccc2)c(=O)n4CCC3)cc1 | – | – | – | remaining at 0.5 h, 10 µM [2]: 2%
20 | CN(C(=O)Cn1c(=O)n2c3c(cccc31)CCC2)c1ccccc1 | – | – | – | remaining at 0.5 h, 10 µM [2]: 0%
21 | COc1cccc(-c2cc3c4c(c2)n(CC(=O)N(C)c2ccccc2)c(=O)n4CCC3)c1 | 1% | – | – | –
22 | O=C(Cn1c(=O)n2c3c(cc(-c4ccccc4)cc31)CCC2)Nc1ccccc1 | 62% | 27% | 33 nM | –
23 | CN(C(=O)Cn1c(=O)n(C)c2ccc(-c3ccccc3)cc21)c1ccccc1 | – | – | – | inhibition [5]: 100%
24 | CN(C(=O)Cn1c(=O)[nH]c2ccc(-c3ccccc3)cc21)c1ccccc1 | – | – | – | inhibition [5]: 86%
25 | CN(C(=O)Cn1c(=O)n2c3c(cc(Br)cc31)CCC2)c1ccccc1 | – | – | – | remaining at 0.5 h, 10 µM [2]: 0%
